Results as given in article PMC11982377 (Communications Biology, 2025).
Entries after “also recorded” stand apart in the source; their conditions may differ.

Experiments:
[1] = target: T1, sfWDS (Spodoptera frugiperda, UniProt A0A2H1VC02); test: Sf9 cell degradation assay; assay type: cell-based; details: Sf9 cells
In short: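 Sf9 cells in ESF921 medium, split into 1e6-cell aliquots and treated 24 h with test compound or DMSO. For sfWDS, some treatments at 10 μM ± bortezomib 10 μM. Lysed in Tris-SDS, then acetone precipitation, urea reduction/alkylation, Trypsin/LysC digest and MCX cleanup. Stable-isotope peptide standards spiked in; targeted MS. Signal normalised to isotope and total peptide, as % of DMSO. n = 4. Dose-response by 4-parameter fit.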

[2] = test system: WDR5; details: MV4-11 cells ref 34; cited from earlier work
[3] = target: T1, sfWDS; test: In vitro ubiquitination; assay type: biochemical; details: listed as MS67
[4] = test system: Sf9 cells; test: PROTAC cellular permeability and distribution measured by LCMS; assay type: in vitro ADME, Spodoptera frugiperda; details: 10 µM, 24 h

For `Cc1ncsc1-c1ccc([C@H](C)NC(=O)[C@@H]2C[C@@H](O)CN2C(=O)[C@@H](NC(=O)CNC(=O)c2ccc(F)c(-c3ccc(N4C[C@@H](C)N(C)[C@@H](C)C4)c(NC(=O)c4c[nH]c(=O)cc4C(F)(F)F)c3)c2)C(C)(C)C)cc1` [Compound 12], the “degradation of sfWDS in cell” value [1] is given as “did not demonstrate in cell degradation”, the “degradation of sfWDS in cell” value ([1]; listed as MS67) is given as “failed to prompt degradation of sfWDS; also recorded: did not show degradation in cells” and the “Dmax, degradation of WDR5” value [2] is given as 94%. The “IVQ Y/N (ubiquitination of sfWDS)” value [3] was “polyubiquitination of sfWDS was observed in a dose-dependent manner” and the “PROTAC in cells (of total PROTAC recovery, cells vs media)” value [4] was “only detected at very low intracellular levels”.
